Assay results published in BindingDB's records for PubMed 35512565 (Baylor College of Medicine, 2022).

Molecular target: Histone acetyltransferase p300 (Homo sapiens, UniProt Q09472)
Experiment: Inhibition of human p300 HAT domain (1195 to 1673 residues) using histone H3 peptide and acetyl-coA as substrates preincubated for 10 mins followed by substrate addition and measured after 30 mins by beckman scintillation counting analysis
Method in brief: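 Recombinant human p300 HAT domain (10 nM) was preincubated with a dilution series of inhibitor for 10 min at 25 °C in 50 mM phosphate buffer, pH 7.0, with 0.01% Brij-35. The reaction was started with histone H3(1-21) peptide (20 μM) and Ac-CoA (1 μM ³H-Ac-CoA plus 19 μM unlabelled) and run 30 min at 25 °C. It was stopped with formic acid, spotted on P81 paper, washed 3× with 50 mM NaHCO₃, and counted by scintillation. IC50 came from a sigmoidal fit, mean of ≥3 experiments.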

Histone acetyltransferase p300, sequence (Q09472 whole entry, the tested form may be a part): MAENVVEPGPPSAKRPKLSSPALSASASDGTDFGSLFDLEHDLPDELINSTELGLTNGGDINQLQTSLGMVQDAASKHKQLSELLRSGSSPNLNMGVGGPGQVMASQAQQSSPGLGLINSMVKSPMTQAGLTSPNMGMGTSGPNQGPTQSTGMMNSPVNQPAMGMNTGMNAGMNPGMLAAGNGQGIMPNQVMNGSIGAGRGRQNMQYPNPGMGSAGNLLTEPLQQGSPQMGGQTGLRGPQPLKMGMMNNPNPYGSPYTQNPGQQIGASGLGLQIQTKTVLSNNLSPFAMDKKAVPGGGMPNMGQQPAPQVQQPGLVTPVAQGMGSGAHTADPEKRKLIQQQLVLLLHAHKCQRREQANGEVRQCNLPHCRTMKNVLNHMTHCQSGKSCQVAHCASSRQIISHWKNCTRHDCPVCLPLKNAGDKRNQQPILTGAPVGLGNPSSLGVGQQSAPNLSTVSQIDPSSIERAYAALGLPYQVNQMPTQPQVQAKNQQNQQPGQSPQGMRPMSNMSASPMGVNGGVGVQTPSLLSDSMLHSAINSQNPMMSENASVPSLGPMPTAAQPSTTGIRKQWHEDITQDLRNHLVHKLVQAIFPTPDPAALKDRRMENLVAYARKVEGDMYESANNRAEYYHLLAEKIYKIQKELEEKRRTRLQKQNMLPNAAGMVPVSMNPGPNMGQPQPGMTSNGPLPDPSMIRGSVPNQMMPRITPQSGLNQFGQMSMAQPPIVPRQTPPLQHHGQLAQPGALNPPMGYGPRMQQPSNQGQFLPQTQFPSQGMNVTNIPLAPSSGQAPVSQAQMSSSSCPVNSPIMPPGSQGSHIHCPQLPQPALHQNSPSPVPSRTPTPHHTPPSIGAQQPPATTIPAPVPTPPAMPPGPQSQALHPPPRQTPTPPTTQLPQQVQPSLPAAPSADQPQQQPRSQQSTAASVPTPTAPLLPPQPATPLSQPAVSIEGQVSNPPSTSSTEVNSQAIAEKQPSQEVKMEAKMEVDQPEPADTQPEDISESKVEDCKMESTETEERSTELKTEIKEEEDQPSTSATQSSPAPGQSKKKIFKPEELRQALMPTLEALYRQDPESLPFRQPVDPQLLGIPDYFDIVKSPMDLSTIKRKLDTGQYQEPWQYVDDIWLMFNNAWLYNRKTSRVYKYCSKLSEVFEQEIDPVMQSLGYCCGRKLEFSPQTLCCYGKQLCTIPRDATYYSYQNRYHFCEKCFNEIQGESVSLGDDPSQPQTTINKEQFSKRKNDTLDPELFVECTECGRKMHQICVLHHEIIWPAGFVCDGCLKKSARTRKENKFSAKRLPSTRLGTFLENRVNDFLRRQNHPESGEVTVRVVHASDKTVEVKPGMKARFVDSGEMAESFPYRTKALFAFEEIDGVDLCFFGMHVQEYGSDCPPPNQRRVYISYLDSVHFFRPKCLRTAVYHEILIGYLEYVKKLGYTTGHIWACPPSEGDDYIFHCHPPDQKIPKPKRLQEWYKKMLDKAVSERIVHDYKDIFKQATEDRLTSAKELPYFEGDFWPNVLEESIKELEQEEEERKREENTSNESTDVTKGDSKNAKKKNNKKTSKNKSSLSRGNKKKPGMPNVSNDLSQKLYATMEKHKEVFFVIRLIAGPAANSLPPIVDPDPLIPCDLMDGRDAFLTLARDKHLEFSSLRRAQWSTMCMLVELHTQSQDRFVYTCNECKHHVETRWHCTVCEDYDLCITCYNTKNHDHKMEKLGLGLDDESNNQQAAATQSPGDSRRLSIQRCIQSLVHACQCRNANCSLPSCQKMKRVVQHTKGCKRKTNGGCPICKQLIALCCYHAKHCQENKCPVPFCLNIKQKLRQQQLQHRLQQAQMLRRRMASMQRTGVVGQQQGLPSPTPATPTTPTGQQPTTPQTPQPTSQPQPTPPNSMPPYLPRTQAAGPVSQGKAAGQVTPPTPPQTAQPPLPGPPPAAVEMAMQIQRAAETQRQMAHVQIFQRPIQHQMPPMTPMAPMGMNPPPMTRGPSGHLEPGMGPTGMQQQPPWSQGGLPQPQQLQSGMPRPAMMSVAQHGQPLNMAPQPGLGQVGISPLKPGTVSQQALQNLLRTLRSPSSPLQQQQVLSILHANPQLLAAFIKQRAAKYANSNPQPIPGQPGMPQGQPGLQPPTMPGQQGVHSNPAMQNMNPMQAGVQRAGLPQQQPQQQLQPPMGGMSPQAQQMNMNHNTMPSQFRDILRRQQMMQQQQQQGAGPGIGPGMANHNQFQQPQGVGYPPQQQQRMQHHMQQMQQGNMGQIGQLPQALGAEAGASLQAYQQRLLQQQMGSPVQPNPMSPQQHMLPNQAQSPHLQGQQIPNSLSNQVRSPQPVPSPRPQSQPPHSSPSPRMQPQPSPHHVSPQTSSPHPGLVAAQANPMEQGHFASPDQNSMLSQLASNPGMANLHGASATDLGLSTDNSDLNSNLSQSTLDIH

Compound: Brc1ccc(-c2ncc(OCC3CCNCC3)nc2-c2ccc(Br)c(Br)c2)cc1Br
- IC50: 10 µM
